Measurements reported in ChEMBL document CHEMBL1135734, “Side-chain lactam-bridge conformational constraints differentiate the activities of salmon and human calcitonins and reveal a new design concept for potent calcitonin analogues” (J Med Chem, 2002).
Positions of bridges follow the written chain, without caps; N, C: chain ends. Non-standard residues stand in square brackets, D forms with d. Residues, ends and D or L forms follow the SMILES beside them. Nle = CCCC[C@H](N)C(=O)O; Orn = NCCC[C@H](N)C(=O)O

Assays:
Calcitonin receptor [1] = target: T1, Calcitonin receptor (Homo sapiens, UniProt P30988); assay: Inhibition of [125I]-salmon calcitonin (sCT) binding to human calcitonin receptor I1 expressed in HEK293 cells; assay type: cell-based; details: hek293
T1 sequence (P30988 whole entry): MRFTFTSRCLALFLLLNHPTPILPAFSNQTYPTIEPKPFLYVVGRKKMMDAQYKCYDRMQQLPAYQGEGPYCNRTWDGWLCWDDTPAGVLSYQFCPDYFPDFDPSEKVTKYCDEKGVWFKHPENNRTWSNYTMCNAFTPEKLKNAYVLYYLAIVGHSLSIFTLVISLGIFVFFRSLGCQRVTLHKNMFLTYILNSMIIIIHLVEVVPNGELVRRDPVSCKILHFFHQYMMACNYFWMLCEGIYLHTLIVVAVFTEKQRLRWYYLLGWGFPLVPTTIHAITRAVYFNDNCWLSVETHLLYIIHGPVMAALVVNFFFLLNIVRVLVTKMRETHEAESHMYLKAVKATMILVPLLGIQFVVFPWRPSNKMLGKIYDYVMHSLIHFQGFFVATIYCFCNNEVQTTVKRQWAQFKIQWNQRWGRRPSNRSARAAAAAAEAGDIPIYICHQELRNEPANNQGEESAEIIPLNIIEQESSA

Calcitonin receptor [2] = target: T2, Calcitonin receptor (Rattus norvegicus, UniProt P32214); assay: Displacement of [125I]-salmon calcitonin (sCT) from calcitonin receptor of rat brain
T2 sequence (P32214 whole entry): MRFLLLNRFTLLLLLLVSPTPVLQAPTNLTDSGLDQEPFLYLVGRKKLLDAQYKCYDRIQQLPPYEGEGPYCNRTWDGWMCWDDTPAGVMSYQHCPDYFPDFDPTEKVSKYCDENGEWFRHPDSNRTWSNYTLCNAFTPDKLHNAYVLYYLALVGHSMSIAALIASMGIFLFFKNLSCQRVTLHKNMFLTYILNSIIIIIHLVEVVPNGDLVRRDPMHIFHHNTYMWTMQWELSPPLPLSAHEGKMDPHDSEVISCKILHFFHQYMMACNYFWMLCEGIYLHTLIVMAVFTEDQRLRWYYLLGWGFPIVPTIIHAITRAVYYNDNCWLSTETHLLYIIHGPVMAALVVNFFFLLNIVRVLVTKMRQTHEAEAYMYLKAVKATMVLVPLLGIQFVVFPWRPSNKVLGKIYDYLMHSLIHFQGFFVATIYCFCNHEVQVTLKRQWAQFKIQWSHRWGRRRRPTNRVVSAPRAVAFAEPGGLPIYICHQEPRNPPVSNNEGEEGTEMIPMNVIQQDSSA
Outline: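 Male Sprague–Dawley rat (250–350 g) brain membranes (~0.63 mg protein/tube) were shaken on ice for 30 min with 10 pM final [125I-Tyr22]sCT and competitor in 50 mM Tris-HCl pH 7.4 with 34 μM bacitracin. Tubes were centrifuged and the pellets washed, SDS-solubilized and scintillation counted. Nonspecific binding was taken with 1 μM sCT. IC50 came from probit analysis, and relative affinity set sCT = 100%.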

Row | SMILES | Ki (Calcitonin receptor [1]) [nM] | IC50 (Calcitonin receptor [2]) [nM]
1 | CC[C@H](C)[C@H](NC(=O)[C@H](C)NC(=O)[C@@H](NC(=O)[C@H](CCC(N)=O)NC(=O)[C@@H]1CCCN1C(=O)[C@H](Cc1ccccc1)NC(=O)[C@@H]1CCCCNC(=O)C[C@H](NC(=O)[C@H](Cc2ccccc2)NC(=O)[C@H](CC(=O)O)NC(=O)[C@H](CCC(N)=O)NC(=O)[C@@H](NC(=O)[C@H](Cc2ccc(O)cc2)NC(=O)[C@@H](NC(=O)CNC(=O)[C@H](CC(C)C)NC(=O)[C@H](CCSC)NC(=O)[C@@H]2CSSC[C@H](N)C(=O)NCC(=O)N[C@@H](CC(N)=O)C(=O)N[C@@H](CC(C)C)C(=O)N[C@@H](CO)C(=O)N[C@@H]([C@@H](C)O)C(=O)N2)[C@@H](C)O)[C@@H](C)O)C(=O)N[C@@H](CCCCN)C(=O)N[C@@H](Cc2ccccc2)C(=O)N[C@@H](Cc2cnc[nH]2)C(=O)N1)[C@@H](C)O)C(=O)NCC(=O)N[C@H](C(=O)NCC(=O)N[C@@H](C)C(=O)N1CCC[C@H]1C(N)=O)C(C)C (H-CGNLSTCMLGTYTQDFDKFHKFPQTAIGVGAP-NH2; disulfide 1-7; lactam 17-21) | 195 | 60
2 | CC[C@H](C)[C@H](NC(=O)[C@H](C)NC(=O)[C@@H](NC(=O)[C@H](CCC(N)=O)NC(=O)[C@@H]1CCCN1C(=O)[C@H](Cc1ccccc1)NC(=O)[C@@H](NC(=O)[C@H](Cc1cnc[nH]1)NC(=O)CNC(=O)[C@@H]1CCCN1C(=O)[C@H](CC(N)=O)NC(=O)[C@H](Cc1ccccc1)NC(=O)[C@H](CC(=O)O)NC(=O)[C@H](CCC(N)=O)NC(=O)[C@@H](NC(=O)[C@H](Cc1ccc(O)cc1)NC(=O)[C@@H](NC(=O)CNC(=O)[C@H](CC(C)C)NC(=O)[C@H](CCSC)NC(=O)[C@@H]1CSSC[C@H](N)C(=O)NCC(=O)N[C@@H](CC(N)=O)C(=O)N[C@@H](CC(C)C)C(=O)N[C@@H](CO)C(=O)N[C@@H]([C@@H](C)O)C(=O)N1)[C@@H](C)O)[C@@H](C)O)[C@@H](C)O)[C@@H](C)O)C(=O)NCC(=O)N[C@H](C(=O)NCC(=O)N[C@@H](C)C(=O)N1CCC[C@H]1C(N)=O)C(C)C (H-CGNLSTCMLGTYTQDFNPGHTFPQTAIGVGAP-NH2; disulfide 1-7) | > 2500 | > 5000
3 | CC[C@H](C)[C@H](NC(=O)[C@H](C)NC(=O)[C@@H](NC(=O)[C@H](CCC(N)=O)NC(=O)[C@@H]1CCCN1C(=O)[C@H](Cc1ccccc1)NC(=O)[C@@H](NC(=O)[C@H](Cc1c[nH]cn1)NC(=O)[C@H](CCCCN)NC(=O)[C@@H]1CCCN1C(=O)[C@H](CC(N)=O)NC(=O)[C@H](Cc1ccccc1)NC(=O)[C@H](CC(=O)O)NC(=O)[C@H](CCC(N)=O)NC(=O)[C@@H](NC(=O)[C@H](Cc1ccc(O)cc1)NC(=O)[C@@H](NC(=O)CNC(=O)[C@H](CC(C)C)NC(=O)[C@H](CCSC)NC(=O)[C@@H]1CSSC[C@H](N)C(=O)NCC(=O)N[C@@H](CC(N)=O)C(=O)N[C@@H](CC(C)C)C(=O)N[C@@H](CO)C(=O)N[C@@H]([C@@H](C)O)C(=O)N1)[C@@H](C)O)[C@@H](C)O)[C@@H](C)O)[C@@H](C)O)C(=O)NCC(=O)N[C@H](C(=O)NCC(=O)N[C@@H](C)C(=O)N1CCC[C@H]1C(N)=O)C(C)C (H-CGNLSTCMLGTYTQDFNPKHTFPQTAIGVGAP-NH2; disulfide 1-7) | 2570 | > 5000
4 | CC[C@H](C)[C@H](NC(=O)[C@H](C)NC(=O)[C@@H](NC(=O)[C@H](CCC(N)=O)NC(=O)[C@@H]1CCCN1C(=O)[C@H](Cc1ccccc1)NC(=O)[C@@H]1CCCNC(=O)C[C@H](NC(=O)[C@H](Cc2ccccc2)NC(=O)[C@H](CC(=O)O)NC(=O)[C@H](CCC(N)=O)NC(=O)[C@@H](NC(=O)[C@H](Cc2ccc(O)cc2)NC(=O)[C@@H](NC(=O)CNC(=O)[C@H](CC(C)C)NC(=O)[C@H](CCSC)NC(=O)[C@H](CS)NC(=O)[C@@H](NC(=O)[C@H](CO)NC(=O)[C@H](CC(C)C)NC(=O)[C@H](CC(N)=O)NC(=O)CNC(=O)[C@@H](N)CS)[C@@H](C)O)[C@@H](C)O)[C@@H](C)O)C(=O)N[C@@H](CCCCN)C(=O)N[C@@H](Cc2ccccc2)C(=O)N[C@@H](Cc2c[nH]cn2)C(=O)N1)[C@@H](C)O)C(=O)NCC(=O)N[C@H](C(=O)NCC(=O)N[C@@H](C)C(=O)N1CCC[C@H]1C(N)=O)C(C)C (H-CGNLSTCMLGTYTQDFDKFH[Orn]FPQTAIGVGAP-NH2; lactam 17-21) |  | 173
5 | CCCC[C@H](NC(=O)[C@H](CS)NC(=O)[C@@H](NC(=O)[C@H](CO)NC(=O)[C@H](CC(C)C)NC(=O)[C@H](CC(N)=O)NC(=O)CNC(=O)[C@@H](N)CS)[C@@H](C)O)C(=O)N[C@@H](CC(C)C)C(=O)NCC(=O)N[C@H](C(=O)N[C@@H](Cc1ccccc1)C(=O)N[C@H](C(=O)N[C@@H](CCC(N)=O)C(=O)N[C@@H](CC(=O)O)C(=O)N[C@@H](Cc1ccccc1)C(=O)N[C@H]1CC(=O)NCCC[C@@H](C(=O)N[C@@H](Cc2ccc(O)cc2)C(=O)N2CCC[C@H]2C(=O)N[C@@H](CCC(N)=O)C(=O)N[C@H](C(=O)N[C@@H](C)C(=O)N[C@H](C(=O)NCC(=O)N[C@H](C(=O)NCC(=O)N[C@@H](C)C(=O)N2CCC[C@H]2C(N)=O)C(C)C)[C@@H](C)CC)[C@@H](C)O)NC(=O)[C@H](Cc2c[nH]cn2)NC(=O)[C@H](Cc2ccccc2)NC(=O)[C@H](CCCCN)NC1=O)[C@@H](C)O)[C@@H](C)O (H-CGNLSTC[Nle]LGTFTQDFDKFH[Orn]YPQTAIGVGAP-NH2; lactam 17-21) | 0.56 | 5.39
6 | CC[C@H](C)[C@H](NC(=O)[C@H](C)NC(=O)[C@@H](NC(=O)[C@H](CCC(N)=O)NC(=O)[C@@H]1CCCN1C(=O)[C@H](Cc1ccccc1)NC(=O)[C@@H](NC(=O)[C@H](Cc1c[nH]cn1)NC(=O)[C@@H]1CCCN1C(=O)[C@H](CCCCN)NC(=O)[C@H](CC(N)=O)NC(=O)[C@H](Cc1ccccc1)NC(=O)[C@H](CC(=O)O)NC(=O)[C@H](CCC(N)=O)NC(=O)[C@@H](NC(=O)[C@H](Cc1ccc(O)cc1)NC(=O)[C@@H](NC(=O)CNC(=O)[C@H](CC(C)C)NC(=O)[C@H](CCSC)NC(=O)[C@@H]1CSSC[C@H](N)C(=O)NCC(=O)N[C@@H](CC(N)=O)C(=O)N[C@@H](CC(C)C)C(=O)N[C@@H](CO)C(=O)N[C@@H]([C@@H](C)O)C(=O)N1)[C@@H](C)O)[C@@H](C)O)[C@@H](C)O)[C@@H](C)O)C(=O)NCC(=O)N[C@H](C(=O)NCC(=O)N[C@@H](C)C(=O)N1CCC[C@H]1C(N)=O)C(C)C (H-CGNLSTCMLGTYTQDFNKPHTFPQTAIGVGAP-NH2; disulfide 1-7) | 400 | > 5000
7 | CC[C@H](C)[C@H](NC(=O)[C@H](C)NC(=O)[C@@H](NC(=O)[C@H](CCC(N)=O)NC(=O)[C@@H]1CCCN1C(=O)[C@H](Cc1ccccc1)NC(=O)[C@@H](NC(=O)[C@H](Cc1cnc[nH]1)NC(=O)[C@H](Cc1ccccc1)NC(=O)[C@@H]1CCCN1C(=O)[C@H](CC(N)=O)NC(=O)[C@H](Cc1ccccc1)NC(=O)[C@H](CC(=O)O)NC(=O)[C@H](CCC(N)=O)NC(=O)[C@@H](NC(=O)[C@H](Cc1ccc(O)cc1)NC(=O)[C@@H](NC(=O)CNC(=O)[C@H](CC(C)C)NC(=O)[C@H](CCSC)NC(=O)[C@@H]1CSSC[C@H](N)C(=O)NCC(=O)N[C@@H](CC(N)=O)C(=O)N[C@@H](CC(C)C)C(=O)N[C@@H](CO)C(=O)N[C@@H]([C@@H](C)O)C(=O)N1)[C@@H](C)O)[C@@H](C)O)[C@@H](C)O)[C@@H](C)O)C(=O)NCC(=O)N[C@H](C(=O)NCC(=O)N[C@@H](C)C(=O)N1CCC[C@H]1C(N)=O)C(C)C (H-CGNLSTCMLGTYTQDFNPFHTFPQTAIGVGAP-NH2; disulfide 1-7) | 1230 | 1910
8 | CC[C@H](C)[C@H](NC(=O)[C@H](C)NC(=O)[C@@H](NC(=O)[C@H](CCC(N)=O)NC(=O)[C@@H]1CCCN1C(=O)[C@H](Cc1ccccc1)NC(=O)[C@@H](NC(=O)[C@H](Cc1c[nH]cn1)NC(=O)[C@H](Cc1ccccc1)NC(=O)[C@H](CCCCN)NC(=O)[C@H](CC(N)=O)NC(=O)[C@H](Cc1ccccc1)NC(=O)[C@H](CC(=O)O)NC(=O)[C@H](CCC(N)=O)NC(=O)[C@@H](NC(=O)[C@H](Cc1ccc(O)cc1)NC(=O)[C@@H](NC(=O)CNC(=O)[C@H](CC(C)C)NC(=O)[C@H](CCSC)NC(=O)[C@@H]1CSSC[C@H](N)C(=O)NCC(=O)N[C@@H](CC(N)=O)C(=O)N[C@@H](CC(C)C)C(=O)N[C@@H](CO)C(=O)N[C@@H]([C@@H](C)O)C(=O)N1)[C@@H](C)O)[C@@H](C)O)[C@@H](C)O)[C@@H](C)O)C(=O)NCC(=O)N[C@H](C(=O)NCC(=O)N[C@@H](C)C(=O)N1CCC[C@H]1C(N)=O)C(C)C |  | 2450
